Assay results published in ChEMBL document CHEMBL1154185 (J Med Chem, 2009).
Calls of active or inactive are those of the source.

Assays:
A549 [1] = assay: Growth inhibition of proapoptotic stimuli-resistant human A549 cells after 72 hrs by MTT assay; format: functional, cell-based; settings: Homo sapiens, A549, 72 h
Summary of the method: (§1)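 Cells plated 24 h in 96-well plates (10,000-40,000 cells/mL by cell type) in MEM (5% or 10% heat-inactivated FBS; with 100 μM non-essential amino acids for WI-38 and NHDF) or RPMI 10% FBS (A549), then exposed 72 h to compound up to 100 μM; MTT reduction read at 570 nm (reference 630 nm); sextuplicate.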

[2] = Growth inhibition of proapoptotic stimuli-resistant human OE21 cells after 72 hrs by MTT assay; format: functional, cell-based; settings: Homo sapiens, OE21, 72 h
U-373MG ATCC [3] = assay: Cytotoxic activity against proapoptotic stimuli-resistant human U373 cells assessed as induction of cell death at 5 uM after 72 hrs by quantitative video microscopy; format: functional, cell-based
Summary of the method: (§2)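 Phase-contrast time-lapse videomicroscopy with 5 μM for 72 h vs untreated control. Growth level = cell count in last frame / first frame (0 h). Global growth ratio compares treated with control growth level. Counts done in triplicate with an interactive tool. Morphology followed over the same period.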

A549 [4] = assay: Cytostatic activity against proapoptotic stimuli-resistant human A549 cells at 5 uM after 72 hrs by quantitative video microscopy; format: functional, cell-based; summary of the method: as §2
U-373MG ATCC [5] = assay: Cytostatic activity against proapoptotic stimuli-resistant human U373 cells at 5 uM after 72 hrs by quantitative video microscopy; format: functional, cell-based; summary of the method: as §2
[6] = Growth inhibition of proapoptotic stimuli-sensitive human Hs683 cells after 72 hrs by MTT assay; format: functional, cell-based, Hs 683; settings: Homo sapiens, Hs 683, 72 h
Summary of the method: (§3)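 MTT assay. Cells were plated at 10,000–40,000 cells/mL and left 24 h to attach, then exposed to compound for 72 h (untreated controls). Formazan was read at 570 nm (reference 630 nm). Tested up to 10 μM (first panel) or up to 100 μM (second panel). Sextuplicate. U373 grown in MEM + 5% FBS; Hs683, SK-MEL-28 and B16F10 in RPMI + 10% FBS.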

[7] = Growth inhibition of proapoptotic stimuli-resistant human U373 cells after 72 hrs by MTT assay; format: functional, cell-based, U-373MG ATCC; settings: Homo sapiens, U373 MG, 72 h; summary of the method: as §3
SK-MEL-28 = assay: Growth inhibition of proapoptotic stimuli-resistant human SK-MEL-28 cells after 72 hrs by MTT assay; format: functional, cell-based; settings: Homo sapiens, SK-MEL-28, 72 h; summary of the method: as §3
B16-F10 [8] = assay: Growth inhibition of proapoptotic stimuli-sensitive mouse B16F10 cells after 72 hrs by MTT assay; format: functional, cell-based; settings: Mus musculus, B16-F10, 72 h; summary of the method: as §3
[9] = Growth inhibition of human WI38 cells after 72 hrs by MTT assay; format: cell-based; settings: WI-38, 72 h; summary of the method: as §1
[10] = Growth inhibition of human WS1 cells after 72 hrs by MTT assay; format: cell-based; settings: WS1, 72 h; summary of the method: as §1
NHDF = assay: Growth inhibition of human NHDF after 72 hrs by MTT assay; format: cell-based; summary of the method: as §1
A549 [11] = assay: Cytotoxic activity against proapoptotic stimuli-resistant human A549 cells assessed as induction of cell death at 5 uM after 72 hrs by quantitative video microscopy; format: functional, cell-based; summary of the method: as §2
[12] = Reduction in mitosis occurrence in proapoptotic stimuli-resistant human U373 cells at 5 uM after 72 hrs by quantitative video microscopy; format: functional, U-373MG ATCC; parameters: scale not given: the % may be the effect or the level left
Summary of the method: (§4)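 Cells treated 72 h with 5 μM compound and filmed by computer-assisted phase-contrast videomicroscopy; mitoses counted within a 2 mm² frame over the 72 h observation period, compared with untreated control.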

A549 [13] = assay: Reduction in mitosis occurrence in proapoptotic stimuli-resistant human A549 cells at 5 uM after 72 hrs by quantitative video microscopy; format: functional; parameters: scale not given: the % may be the effect or the level left; summary of the method: as §4
U-373MG ATCC [14] = assay: Inhibition of cytokinesis in proapoptotic stimuli-resistant human U373 cells at 5 uM after 72 hrs by quantitative video microscopy; format: functional, cell-based
Summary of the method: (§5)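 Quantitative videomicroscopy with 5 μM for 72 h. Mitoses counted within a 2 mm² frame over the 72 h observation. Single cells in treated colonies were tracked at high magnification to follow mitosis and cytokinesis over time.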

A549 [15] = assay: Inhibition of cytokinesis in proapoptotic stimuli-resistant human A549 cells at 5 uM after 72 hrs by quantitative video microscopy; format: functional, cell-based; summary of the method: as §5
U-373MG ATCC [16] = assay: Increase in polymerized actin levels in proapoptotic stimuli-resistant human U373 cells at 5 uM after 6 hrs by fluorescence microscopy; format: functional, cell-based
Summary of the method: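 U373 cells, untreated or exposed to 5 μM for 6 h, stained and imaged by computer-assisted fluorescence microscopy. Fibrillar (polymerized) actin labelled with Alexa Fluor488-phallacidin (green); globular actin with Alexa Fluor594-DNase I (red).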

A549 [17] = assay: Increase in polymerized actin levels in proapoptotic stimuli-resistant human A549 cells at 5 uM after 6 hrs by fluorescence microscopy; format: functional, cell-based
U-373MG ATCC [18] = assay: Inhibition of cell migration of proapoptotic stimuli-resistant human U373 cells at 5 uM by quantitative video microscopy; format: functional, cell-based
Summary of the method: (§6)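 Quantitative videomicroscopy of cells untreated or given 0.5 or 5 μM. Migration scored as MRDO, the greatest linear distance each single cell travels from its origin, over 12 or 24 h of observation. Means ± SEMs.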

A549 [19] = assay: Inhibition of cell migration of proapoptotic stimuli-resistant human A549 cells at 5 uM by quantitative video microscopy; format: functional, cell-based; summary of the method: as §6
U-373MG ATCC [20] = assay: Reduction of colony formation in undifferentiated proapoptotic stimuli-resistant human U373 cells at 0.5 uM under anchorage-independent culture conditions by quantitative video microscopy; format: functional, cell-based
U-373MG ATCC [21] = assay: Reduction of colony formation in undifferentiated proapoptotic stimuli-resistant human U373 cells at 5 uM under anchorage-independent culture conditions by quantitative video microscopy; format: functional, cell-based
A549 [22] = assay: Reduction of colony formation in undifferentiated proapoptotic stimuli-resistant human A549 cells at 5 uM under anchorage-independent culture conditions by quantitative video microscopy; format: functional, cell-based
Summary of the method: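 Soft-agar (anchorage-independent) culture of A549 cells, without or with 5 μM, for 38 days after plating. Colonies counted in three 0.4 mm² areas per condition, experiment in hexaplicate. Means ± SEMs.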

U-373MG ATCC [23] = assay: Induction of non-apoptotic cell death in human U373 cells at 50 uM after 72 hrs by annexin-V/propidium iodide staining based flow cytometry; format: functional
Summary of the method: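 Flow cytometry with annexin-V/propidium iodide double staining after 72 h. U373 given 0, 5 or 50 μM; MCF-7 treated 72 h with a 1 μM pro-apoptotic positive control. Early apoptosis = AV+/PI−, late = AV+/PI+, non-apoptotic death = AV−/PI+. Means ± SEMs.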

[24] = Toxicity in iv dosed mouse administered once daily for 5 consecutive days measured after 28 days; format: organism-based; settings: in vivo
Summary of the method: (§7)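 Healthy mice given compound i.v. (tail vein) in 50 μL saline once daily for 5 consecutive days (Monday-Friday) at 5, 10, 20, 40 or 80 mg/kg; 3 mice per group; body weight and survival followed over 28 days; MTD defined as dose just below lowest dose killing at least one mouse; means ± SEM.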

B16-F10 [25] = assay: Antitumor activity against mouse B16F10 cells implanted in B6D2F1 mouse assessed as increase in mouse survival at 40 mg/kg, iv administered thrice weekly for 3 consecutive weeks starting from 5th day post tumor grafting; format: functional, organism-based; parameters: dose 40 mg/kg
Summary of the method: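 Female B6D2F1 mice (17-19 g) received stereotactic brain implants of B16F10 melanoma cells, all on the same day. Treatment started on day 5 post-graft: 40 mg/kg i.v. (tail vein) in 50 μL, Mon/Wed/Fri for 3 consecutive weeks. Controls received 50 μL saline i.v.; the reference arm got cisplatin 5 mg/kg i.p. on the same schedule. 11 mice per group; survival analysed.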

B16-F10 [26] = assay: Antitumor activity against mouse B16F10 cells implanted in iv dosed B6D2F1 mouse assessed as active dose increasing mouse survival administered thrice weekly for 3 consecutive weeks starting from 5th day post tumor grafting; format: functional
Mus musculus = assay: Toxicity in iv dosed mouse assessed as reduction of body weight at 5 to 80 mg/kg, iv administered once daily for 5 consecutive days measured after 28 days; format: organism-based; parameters: dose 5-80 mg/kg, route intravenous; settings: in vivo, 672 h; summary of the method: as §7
U-373MG ATCC [27] = assay: Increase in actin cytoskeleton rigidity in proapoptotic stimuli-resistant human U373 cells at 5 uM after 6 hrs by fluorescence microscopy
A549 [28] = assay: Reduction of colony formation in undifferentiated proapoptotic stimuli-resistant human A549 cells at 5 uM under anchorage-independent culture conditions by quantitative video microscopy

O[C@H]1[C@H]2c3cc4c(cc3CN3CCC(=C[C@@H]1O)[C@H]23)OCO4 [LYCORINE]
IC50 (A549 [1]): 4.3 µM | IC50 [2]: 5.1 µM | Activity (U-373MG ATCC [3]): inactive | Activity (A549 [4]): Active | Activity (U-373MG ATCC [5]): Active | IC50 [6]: 6.7 µM | IC50 [7]: 7.6 µM | IC50 (SK-MEL-28): 8.5 µM | IC50 (B16-F10 [8]): 6.3 µM | IC50 [9]: > 100 µM | IC50 [10]: > 100 µM | IC50 (NHDF): > 100 µM | Activity (A549 [11]): inactive | Activity [12]: >=90% | Activity (A549 [13]): >=90% | Activity (U-373MG ATCC [14]): Active | Activity (A549 [15]): Active | Activity (U-373MG ATCC [16]): Active | Activity (A549 [17]): Active | Activity (U-373MG ATCC [18]): Active | Activity (A549 [19]): Active | Activity (U-373MG ATCC [20]): Active | Activity (U-373MG ATCC [21]): Active | Activity (A549 [22]): Active | Activity (U-373MG ATCC [23]): Active | MTD at 672 h [24]: > 80 mg/kg | Activity (B16-F10 [25]): Active | Dose (B16-F10 [26]): 40 mg/kg | Activity (Mus musculus): Non-toxic | Activity (U-373MG ATCC [27]): Active | Activity (A549 [28]): Active
